Assay results: ChEMBL document CHEMBL1153564 (Antimicrob Agents Chemother, 2008)
Values after ≈ are worked out from the molar mass of the structure shown. Active and inactive are the calls of the source. No cut-off for these calls is given here. Starred links: 1 amine or outer side, 2 acyl side, 3 side chain; linkers in the order of their positions; H or OH if unused. Positions of bridges follow the written chain, without caps; N, C: chain ends. Non-standard residues stand in square brackets, D forms with d. Residues, ends and D or L forms follow the SMILES beside them. *: point of attachment. pTerphenylCO(4''-OnC5H11) = CCCCCOc1ccc(-c2ccc(-c3ccc(C(=O)*)cc3)cc2)cc1; Orn(4R-OH,5R-OH) = O=C([C@H](C[C@@H](O)[C@@H](O)N[*:3])N[*:1])[*:2]; hTyr(3S-OH,4S-OH) = N[C@H](C(=O)O)[C@H](O)[C@@H](O)c1ccc(O)cc1; Pro(3S-OH,4S-Me) = C[C@H]1CN[C@H](C(=O)O)[C@H]1O; Hyp = O=C(O)[C@@H]1C[C@@H](O)CN1

How the values were obtained:
Candida albicans [1] = test: Antifungal activity against Candida albicans 98-210 assessed as complete growth inhibition after 24 hrs by CLSI end point method; assay type: functional; details: 98-210, 24 h
In short: (§1)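 CLSI M27-A2 broth dilution. Two end points read against the drug-free control well: partial inhibition (CLSI end point) and complete inhibition. Run in duplicate on four separate occasions; value is the mean. Drug stock in DMSO, diluted in 0.9% NaCl.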

Serum [2] = test: Fraction unbound in Candida albicans K-1 infected neutropenic ICR/Swiss mouse serum at 20 mg/kg, ip administered 2 hrs postinfection as single dose measured after 12 hrs; assay type: ADME, organism-based; parameters: dose 20 mg/kg, route intraperitoneal; details: in vivo
Candida tropicalis = test: Antifungal activity against Candida tropicalis 98-234 assessed as partial growth inhibition after 24 hrs by CLSI end point method; assay type: functional; details: 98-234, 24 h
Candida albicans [3] = test: Antifungal activity against Candida albicans 98-17 infected in neutropenic ICR/Swiss mouse candidiasis model assessed as dose required for 1-log10 reduction in […] per kidney administered intraperitoneally every 24 hrs up to 4 days measured per 24 hrs; assay type: functional
In short: (§2)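 Neutropenic mice (cyclophosphamide sc on days −4, −1 and +2) were infected iv 2 h before therapy. Five total doses from 0.078 to 20 mg/kg/24 h were given ip q24h for 4 days, three mice per regimen. Kidney CFU were measured at the end of therapy. Static and 1-log-kill doses were derived from a Hill sigmoid dose-effect fit.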

Nakaseomyces glabratus [4] = test: Antifungal activity against Candida glabrata 5376 infected in neutropenic ICR/Swiss mouse candidiasis model assessed as reduction of […] in kidney at 1.25 mg/kg, ip administered 2 hrs postinfection as single dose measured within 1 to 4 hrs post dosing by time-kill assay; assay type: functional, organism-based; parameters: dose 1.25 mg/kg
In short: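 Neutropenic mice given a single ip dose (1.25, 5 or 20 mg/kg) 2 h after tail-vein infection. Kidneys from 3 mice per time point collected nine times over 96 h. Homogenates serially diluted 1:10 and plated on SDA, 24 h at 35°C. Detection limit 100 CFU/ml.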

Nakaseomyces glabratus [5] = test: Antifungal activity against Candida glabrata 37661 assessed as complete growth inhibition after 24 hrs by CLSI end point method; assay type: functional; details: Nakaseomyces glabratus, 37661, 24 h
In short: (§3)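 Two end points were read against the drug-free control well: partial growth inhibition (the CLSI end point) and complete inhibition. Run in duplicate on four separate occasions; the value is the mean. Drug stock was made in DMSO and diluted in 0.9% NaCl.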

Nakaseomyces glabratus [6] = test: Antifungal activity against Candida glabrata 32930 infected in neutropenic ICR/Swiss mouse candidiasis model assessed as fungal count per kidney administered 2 hrs postinfection measured up to 48 hrs; assay type: functional
In short: (§4)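 Untreated neutropenic mice infected via the tail vein (inoculum about 6.1 log10 CFU/ml, 0.1 ml). Growth is the rise in kidney CFU over 48 h. Kidneys were homogenised, serially diluted 1:10 and plated on SDA for 24 h at 35°C. Mean of three mice.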

Serum [7] = test: Fraction unbound in Candida albicans K-1 infected neutropenic ICR/Swiss mouse serum at 5 mg/kg, ip administered 2 hrs postinfection as single dose; assay type: ADME, organism-based; parameters: dose 5 mg/kg, route intraperitoneal; details: in vivo
[8] = AUC (0 to infinity) in serum of neutropenic ICR/Swiss mouse candidiasis model at 5 mg/kg, ip by reverse-phase high-pressure liquid chromatography; assay type: ADME, organism-based; parameters: time infinity, dose 5 mg/kg, route intraperitoneal
In short: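 Single ip dose in 0.2 ml to infected neutropenic mice. Serum from groups of three isoflurane-anaesthetised mice at 1, 4, 8, 12, 24 and 48 h, stored −80°C. Drug measured by reverse-phase HPLC with fluorescence detection against loratadine internal standard (calibration 10–50,000 ng/ml). Noncompartmental analysis; AUC by trapezoidal rule.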

Candida albicans [9] = test: Antifungal activity against Candida albicans K-1 infected in neutropenic ICR/Swiss mouse candidiasis model assessed as suppression of fungal regrowth at 1.25 mg/kg, ip administered 2 hrs postinfection as single dose by time-kill assay; assay type: functional, organism-based; parameters: dose 1.25 mg/kg
In short: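 Single ip dose of 1.25, 5 or 20 mg/kg given 2 h after iv infection of neutropenic mice. Groups of 3 treated and 3 control mice sampled at 1–24 h intervals over 96 h. Kidney homogenates plated on SDA, 24 h at 35°C. PAFE = time for treated burden to rise 1 log10 CFU/kidney after serum level fell below MIC, minus the same time in controls.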

[10] = Protein binding in Candida albicans K-1 infected neutropenic ICR/Swiss mouse serum after 30 mins by arithmetic dilution method; assay type: ADME, organism-based; details: read-out: PB (converted)
Candida albicans [11] = test: Antifungal activity against Candida albicans K-1 infected in neutropenic ICR/Swiss mouse candidiasis model assessed as fungal count per kidney administered 2 hrs postinfection measured up to 48 hrs; assay type: functional; in short: as §4
Nakaseomyces glabratus [12] = test: Antifungal activity against Candida glabrata 32930 infected in neutropenic ICR/Swiss mouse candidiasis model assessed as dose required to maintain […] of 1.83 +/- 0.54 log10CFU per kidney administered intraperitoneally every 24 hrs up to 4 days measured per 24 hrs; assay type: functional
Candida albicans [13] = test: Antifungal activity against Candida albicans K-1 assessed as complete growth inhibition after 24 hrs by CLSI end point method; assay type: functional; details: K-1, 24 h; in short: as §1
Candida albicans [14] = test: Antifungal activity against Candida albicans 98-17 assessed as complete growth inhibition after 24 hrs by CLSI end point method; assay type: functional; details: 98-17, 24 h; in short: as §1
Nakaseomyces glabratus [15] = test: Antifungal activity against Candida glabrata 37661 assessed as partial growth inhibition after 24 hrs by CLSI end point method; assay type: functional; details: Nakaseomyces glabratus, 37661, 24 h; in short: as §3
[16] = Elimination half life in serum of neutropenic ICR/Swiss mouse candidiasis model at 80 mg/kg, ip by reverse-phase high-pressure liquid chromatography; assay type: ADME, organism-based; parameters: dose 80 mg/kg, route intraperitoneal; details: read-out: beta t1/2 (converted)
In short: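 Infected neutropenic ICR/Swiss mice given single ip doses (5, 20 or 80 mg/kg; 0.2 ml); serum from three isoflurane-anaesthetised mice at 1, 4, 8, 12, 24 and 48 h, stored at −80°C, assayed by reverse-phase HPLC with fluorescence detection, loratadine internal standard, linear 10–50,000 ng/ml. Noncompartmental analysis; half-life by nonlinear least squares.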

[17] = Steady state AUC in human at 100 mg/day; assay type: ADME, organism-based; details: in vivo
[18] = Cmax in human at 100 mg/day; assay type: ADME, organism-based; parameters: dose 100 mg/day; details: in vivo
Candida albicans [19] = test: Antifungal activity against Candida albicans 98-210 infected in neutropenic ICR/Swiss mouse candidiasis model assessed as dose required to maintain […] of 3.81 +/- 0.33 log10CFU per kidney administered intraperitoneally every 24 hrs up to 4 days measured per 24 hrs; assay type: functional; in short: as §2
Candida albicans [20] = test: Antifungal activity against Candida albicans 580 infected in neutropenic ICR/Swiss mouse candidiasis model assessed as dose required for 1-log10 reduction in […] per kidney administered intraperitoneally every 24 hrs up to 4 days measured per 24 hrs; assay type: functional; in short: as §2
Nakaseomyces glabratus [21] = test: Antifungal activity against Candida glabrata 34341 assessed as complete growth inhibition after 24 hrs by CLSI end point method; assay type: functional; details: Nakaseomyces glabratus, 34341, 24 h; in short: as §3
Nakaseomyces glabratus [22] = test: Antifungal activity against Candida glabrata after 24 hrs by broth microdilution method; assay type: functional; in short: as §3
Nakaseomyces glabratus [23] = test: Antifungal activity against Candida glabrata 32930 assessed as partial growth inhibition after 24 hrs by CLSI end point method; assay type: functional; details: Nakaseomyces glabratus, 32930, 24 h; in short: as §1

Work on `CCCCCOc1ccc(-c2ccc(-c3ccc(C(=O)N[C@H]4C[C@@H](O)[C@@H](O)NC(=O)[C@@H]5[C@@H](O)[C@@H](C)CN5C(=O)[C@H]([C@@H](C)O)NC(=O)[C@H]([C@H](O)[C@@H](O)c5ccc(O)cc5)NC(=O)[C@@H]5C[C@@H](O)CN5C(=O)[C@H]([C@@H](C)O)NC4=O)cc3)cc2)cc1` [ANIDULAFUNGIN] ({pTerphenylCO(4''-OnC5H11)}-[Orn(4R-OH,5R-OH)]T[Hyp][hTyr(3S-OH,4S-OH)]T[Pro(3S-OH,4S-Me)]; lactam 1-C) yielded an MIC (Candida albicans [1]) of 0.06 µg/mL (≈ 0.0526 µM), a Fu (Serum [2]) of 1% and an MIC (Candida tropicalis) of 0.015 µg/mL (≈ 0.0132 µM). For the same compound, the Activity (Candida albicans [3]) was 1.95 mg/kg, the Activity (Nakaseomyces glabratus [4]) was “Active” and the MIC (Nakaseomyces glabratus [5]) was 2 µg/mL (≈ 1.75 µM). It also gave a log10cfu (Nakaseomyces glabratus [6]) of 1.29, a Fu (Serum [7]) of 1% and an AUC(0-inf) [8] of 96 µg·h/mL. The Activity (Candida albicans [9]) was “Active”, the fraction unbound at 0.5 h [10] was 0.2 and the log10cfu (Candida albicans [11]) was 4. For the same compound, the Activity (Nakaseomyces glabratus [12]) was 1.58 mg/kg, the MIC (Candida albicans [13]) was 0.12 µg/mL (≈ 0.105 µM) and the MIC (Candida albicans [14]) was 0.12 µg/mL (≈ 0.105 µM). For the same compound, the MIC (Nakaseomyces glabratus [15]) was 2 µg/mL (≈ 1.75 µM), the half-life [16] was 24 h and the AUC [17] was 112 µg·h/mL. It also gave a Cmax [18] of 11000 ng/mL, an Activity (Candida albicans [19]) of 3.37 mg/kg and an Activity (Candida albicans [20]) of 2.31 mg/kg. The MIC (Nakaseomyces glabratus [21]) was 1 µg/mL (≈ 0.877 µM), the MIC90 (Nakaseomyces glabratus [22]) was 0.12 µg/mL (≈ 0.105 µM) and the MIC (Nakaseomyces glabratus [23]) was 0.06 µg/mL (≈ 0.0526 µM).
